Key:
[1] = system: RT-4; experiment: Growth inhibition against human RT-4 cell lines; assay type: functional, cell-based; conditions: Homo sapiens, RT-4
How it was run: (§1)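 Cells were grown in RPMI-1640 with 2 g/L NaHCO3 and 10% FCS at 37 °C in 5% CO2, seeded at 1000 cells/well, and dosed 24 h later at five geometric dilutions for 96 h of continuous exposure. Cells were then glutaraldehyde-fixed and stained with crystal violet, with OD read at 570 nm. IC50 was taken from the dose–response data.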

[2] = system: SISO; experiment: Cytotoxic activity against human SISO cell line at 20 uM; assay type: functional
How it was run: (§2)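 Cells in RPMI-1640 with 10% FCS were seeded (1000 cells/well; KYSE-510 500, LCLC-103H 250), then exposed 24 h later for 96 h. Read-out was crystal violet staining of glutaraldehyde-fixed cells at OD 570 nm. Growth (%) = (OD treated − OD at drug addition)/(OD control − OD at drug addition) × 100.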

[3] = system: LCLC-103H cell line; experiment: Growth inhibition against human LCLC-103H cell lines; assay type: functional, cell-based; conditions: Homo sapiens, LCLC-103H
How it was run: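 LCLC-103H cells were grown in RPMI-1640 with 2 g/L NaHCO3 and 10% FCS (5% CO2, 37 °C) and plated at 250 cells/well. After 24 h, five geometric dilutions were applied continuously for 96 h. Fixation was with glutaraldehyde, followed by crystal violet staining and OD at 570 nm. IC50 came from the dose–response curves.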

[4] = system: 5637; experiment: Cytotoxic activity against human 5637 cell line at 20 uM expressed as percent growth value; assay type: functional; how it was run: as §2
[5] = system: TERT-RPE1; experiment: Compound was tested for growth inhibition against human h-TERTRPE1 cell lines; assay type: functional, cell-based; conditions: Homo sapiens, RPE-1
How it was run: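 The noncancerous hTERT-immortalized epithelial line h-TERT-RPE1 was grown in DMEM/F-12 with 2 g/L NaHCO3 and 10% FCS (37 °C, 5% CO2) and seeded at 1000 cells/well. Substance was added 24 h later at five geometric dilutions for 96 h continuously. The read-out was crystal violet staining after glutaraldehyde fixation, OD 570 nm, with IC50 from dose–response.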

[6] = system: 5637; experiment: Growth inhibition against human 5637 cell lines; assay type: functional, cell-based; conditions: Homo sapiens; how it was run: as §1
[7] = system: KYSE-70 cell line; experiment: Cytotoxic activity against human KYSE-70 cell line at 20 uM expressed as percent growth value; assay type: functional; how it was run: as §2
[8] = system: SISO; experiment: Growth inhibition against human SISO cell lines; assay type: functional, cell-based; conditions: Homo sapiens, SISO; how it was run: as §1
[9] = system: MCF7; experiment: Growth inhibition against human MCF-7 cell lines; assay type: functional, cell-based; conditions: Homo sapiens, MCF7
How it was run: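 MCF-7 was cultured in RPMI-1640 with 2 g/L NaHCO3, 10% FCS, 1 mM pyruvate, MEM salts and amino acids. Plating was 1000 cells/well, then after 24 h, 96 h of continuous exposure at five geometric dilutions. Crystal violet staining of glutaraldehyde-fixed cells was read at 570 nm, and IC50 was derived from the dose–response data.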

[10] = system: DAN-G; experiment: Growth inhibition against human DAN-G cell lines; assay type: functional, cell-based; conditions: Homo sapiens, DAN-G; how it was run: as §1
[11] = system: KYSE-70 cell line; experiment: Growth inhibition against human KYSE-70 cell lines; assay type: functional, cell-based; conditions: Homo sapiens, KYSE-70; how it was run: as §1

`O=[N+]([O-])c1ccc(/C=C/c2nc3ccccc3[nH]2)s1` was tested, and the IC50 [1] was 0.89 µM, the Activity [2] was -1.8 and the IC50 [3] was 0.56 µM. The Activity [4] was 0, the IC50 [5] was 0.21 µM and the IC50 [6] was 0.27 µM. It also gave an Activity [7] of 0.7.

`C/C(=C\c1ccc([N+](=O)[O-])s1)c1nc2ccccc2[nH]1` gave an IC50 [1] of 4.67 µM, an Activity [2] of -1.3 and an IC50 [3] of 0.44 µM. The IC50 [8] was 3.28 µM, the Activity [4] was 0.5 and the IC50 [9] was 2.97 µM. It also gave an IC50 [10] of 3.73 µM, an IC50 [6] of 3.65 µM and an Activity [7] of 2.4. The IC50 [11] was 5.11 µM.

Source: ChEMBL document CHEMBL1148342, “Synthesis, X-ray crystal structures, stabilities, and in vitro cytotoxic activities of new heteroarylacrylonitriles” (J Med Chem, 2004)
